These results are taken from article PMC4207547 (Journal of Medicinal Chemistry, 2014).

One assay deals with CXCR1 and CXCR2. As to the kind of experiment: CXCL8-stimulated Ca2+ flux in hPMNs. The format is cell-based, human. The following applies: 1 μM compound. An outline of the steps: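 Human PMNs isolated from blood by dextran sedimentation, Histopaque 1077 gradient and hypotonic red-cell lysis (>95% pure, >98% viable). Cells loaded with FLIPR Calcium 3 dye in Ca2+/Mg2+-free HBSS with 10 mM HEPES plus test compound or DMSO (1% final), 37 °C, 30 min. They were then pelleted and resuspended in HBSS with Ca2+/Mg2+, and compound was re-added at the same concentration. Fluorescence was read at 10^5 cells/well: 15 s basal, then agonist injected.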

For the next assay, the system named is C5a-induced Ca2+ flux. Description: C5a-induced Ca2+ flux in hPMNs. The format is cell-based, human. The following applies: for effect on C5a-induced Ca2+ flux, in words: hPMNs, concentrations up to 5 μM. An outline of the steps:
(§1)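 Human PMNs were isolated from healthy donor blood by dextran sedimentation, Histopaque 1077 gradient and hypotonic red cell lysis (>95% pure, >98% viable). Cells were dye-loaded (FLIPR Calcium 3) in Ca/Mg-free HBSS with 10 mM HEPES plus test compound or 1% DMSO for 30 min at 37 °C. They were then resuspended in HBSS+ with compound re-added, at 10^5 cells/well. Agonist final: C5a 50 nM, fMLF 10 nM. Fluorescence (ex 485/em 525 nm) was read every 5 s for 240–500 s at room temperature, max–min as % of DMSO control.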

The test system of a further assay is PAF-induced Ca2+ flux. As to the kind of experiment: PAF-induced Ca2+ flux in hPMNs. Format: cell-based, human. The following applies: for effect on PAF-induced Ca2+ flux, in words: hPMNs, concentrations up to 5 μM. On the technique in general: Calcium assays in cells follow changes in intracellular calcium, usually with a dye or a luminescent sensor.
The next assay relates to fMLF-induced Ca2+ flux. As to the kind of experiment: fMLF-induced Ca2+ flux in hPMNs. Format: cell-based, human. The following applies: for effect on fMLF-induced Ca2+ flux, in words: hPMNs, concentrations up to 5 μM. Put shortly: as §1
The target of assay [1] is T1, CXCR2 (Homo sapiens, UniProt P25025).
T1 sequence (P25025 1-360): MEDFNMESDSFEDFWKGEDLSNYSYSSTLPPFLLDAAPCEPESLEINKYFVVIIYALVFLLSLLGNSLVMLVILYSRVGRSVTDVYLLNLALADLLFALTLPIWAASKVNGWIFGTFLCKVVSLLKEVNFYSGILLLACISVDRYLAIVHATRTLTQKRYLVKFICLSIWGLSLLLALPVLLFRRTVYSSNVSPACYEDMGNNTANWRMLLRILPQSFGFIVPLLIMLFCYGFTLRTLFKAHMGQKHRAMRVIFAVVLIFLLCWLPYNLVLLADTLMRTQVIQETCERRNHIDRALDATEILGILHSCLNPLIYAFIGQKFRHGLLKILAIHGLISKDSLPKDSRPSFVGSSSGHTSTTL
Description: Competition [125I]-CXCL8 binding assay, HEK293-hCXCR2 membranes. The following applies: up to 10 μM compound, 25 pM radioligand.

Assay [2] addresses T1, CXCR2. As to the kind of experiment: CXCR2 cell surface expression by flow cytometry in HEK293 cells. Format: cell-based. The following applies: 10 μM, 60 min exposure. An outline of the steps: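 Stable HEK293-CXCR2 cells were pretreated with 1% DMSO vehicle or test compound for 60 min; untransfected HEK293 served as negative isotype control. Cells were stained with PE-conjugated anti-human CXCR2 mouse monoclonal (1:100) at 4 °C for 60 min, washed, and fixed in 2% formaldehyde/PBS. PE signal was quantified by flow cytometry; data representative of three independent experiments.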
(In general: A flow cytometer gives signals particle by particle.)

For assay [3], the system named is CXCR2-mediated phosphorylation of ERK1/2. Description: CXCL8-induced ERK1/2 phosphorylation in HEK293 cells expressing CXCR2. The format is cell-based, human. The following applies: 10 μM compound, CXCL8 100 ng/mL, 0–30 min. Put shortly:
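G418-selected HEK293 pool stably expressing human CXCR2, 5 × 10^6 cells per 60 mm plate. […] Lysis was at 0, 5, 15 and 30 min in SDS/deoxycholate/Triton buffer with PMSF, aprotinin and leupeptin. Phospho-ERK1/2 and total ERK1/2 were detected by Western blot.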

The next assay concerns male CD1 Swiss mice. Description: Murine air-pouch model of inflammation. The following applies: 0.2 mg/kg iv, 3 h before 2% carrageenan; vs positive control cohort, p < 0.01. Format: in vivo, mouse. An outline of the steps: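 Dorsal air pouch in 10–15-week-old male CD1 Swiss mice: 2 mL air sc, reinflated with 1.5 mL next day. Test compound (0.02 or 0.20 mg/kg) in PEG400:DMF:saline 20:20:80, or vehicle, was given iv by tail vein, n = 5 per cohort. After 3 h, 1 mL PBS or 2% carrageenan in PBS was injected into the pouch. Pouch fluid plus a 2 mL PBS wash was collected 4 h later; cells were counted by trypan blue on a hemocytometer. Student's t-test vs carrageenan/vehicle cohort.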

Entries after “also recorded” stand apart in the source; their conditions may differ.

In general, IC50 refers to the point on the concentration scale where inhibition reaches its midpoint. On to `O=C(Nc1ccc(F)cc1)c1ccc(SCc2ccccc2B(O)O)nc1` [Compound 7, 2-((5-(4-Fluorophenylcarbamoyl)pyridin-2-ylthio)methyl)phenylboronic acid], for which, in the assay on CXCR1 and CXCR2, the “effect on CXCL8-stimulated Ca2+ flux, in words” value is given as “completely eliminate”. In addition, the IC50 in the assay on C5a-induced Ca2+ flux (Homo sapiens, read-out: IC50, C5a-induced Ca2+ flux) is over 5 µM; in the assay with PAF-induced Ca2+ flux (Homo sapiens, read-out: IC50, PAF-induced Ca2+ flux) it was over 5 µM; in the assay with fMLF-induced Ca2+ flux (Homo sapiens, read-out: IC50, fMLF-induced Ca2+ flux) it was over 5 µM. Besides, the “effect on C5a-induced Ca2+ flux, in words” value is listed as “failed to inhibit; also recorded: no inhibition” with C5a-induced Ca2+ flux and “no effect” with C5a-induced Ca2+ flux (listed as SX-517). For the same molecule, the “effect on PAF-induced Ca2+ flux, in words” value in the assay on PAF-induced Ca2+ flux is “failed to inhibit; also recorded: no inhibition”; with PAF-induced Ca2+ flux (listed as SX-517), “no effect”. Further, the results for the “effect on fMLF-induced Ca2+ flux, in words” value in the assay with fMLF-induced Ca2+ flux and with fMLF-induced Ca2+ flux (listed as SX-517) were “failed to inhibit; also recorded: no inhibition” and “no effect”, respectively. In addition, the “competition of [125I]-CXCL8 binding to CXCR2 membranes, in words” value at CXCR2 [1] is recorded as “failed to compete”; on CXCR2 [1] (listed as SX-517) it was “unable to compete”. At CXCR2 [2], the “effect on cell surface expression of CXCR2, in words” value was “did not significantly alter”. For the same molecule, the figures for the “effect on CXCL8-induced ERK1/2 phosphorylation, in words” value in assay [3] and in assay [3] (listed as SX-517) were “completely blocked; also recorded: directly antagonized” and “antagonized”, respectively. The “total cell count in inflammatory pouch infiltrate, in words” value with male CD1 Swiss mice is “significant reduction; also recorded: significantly reduced”.
